Measurements: ChEMBL document CHEMBL1138678, “Concise synthesis and structure-activity relationships of combretastatin A-4 analogues, 1-aroylindoles and 3-aroylindoles, as novel classes of potent antitubulin agents” (J Med Chem, 2004)

Experiments:
[1] = test system: MCF7; assay: Concentration required for the 50% inhibition of human breast cancer (MCF-7) cell line growth; assay type: functional, cell-based
[2] = test system: MKN-45; assay: Concentration required for the 50% inhibition of human stomach cancer (MKN45) cell line growth; assay type: functional, cell-based
[3] = test system: NUGC-3; assay: Concentration required for the 50% inhibition of human stomach cancer (NUGC3) cell line growth; assay type: functional, cell-based
[4] = test system: MES-SA; assay: Concentration required for the 50% inhibition of human uterine cancer (MESSA) cell line growth; assay type: functional, cell-based
[5] = test system: A549; assay: Concentration required for the 50% inhibition of human lung caner (A549) cell line growth; assay type: functional, cell-based
[6] = biological target: Tubulin beta-1 chain (Homo sapiens, UniProt Q9H4B7); assay: Inhibition of tubulin polymerization
How it was run: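 MAP-rich tubulin at 2 mg/mL in 100 mM PIPES (pH 6.9), 2 mM MgCl2, 1 mM GTP, 2% (v/v) DMSO with compound. Turbidity read at 350 nm, 37 °C, every 30 s for 30 min. Area under curve scaled between untreated control (100%) and 10 μM colchicine (0%). IC50 by nonlinear regression, at least three experiments.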

Sequence of Tubulin beta-1 chain (Q9H4B7 whole entry): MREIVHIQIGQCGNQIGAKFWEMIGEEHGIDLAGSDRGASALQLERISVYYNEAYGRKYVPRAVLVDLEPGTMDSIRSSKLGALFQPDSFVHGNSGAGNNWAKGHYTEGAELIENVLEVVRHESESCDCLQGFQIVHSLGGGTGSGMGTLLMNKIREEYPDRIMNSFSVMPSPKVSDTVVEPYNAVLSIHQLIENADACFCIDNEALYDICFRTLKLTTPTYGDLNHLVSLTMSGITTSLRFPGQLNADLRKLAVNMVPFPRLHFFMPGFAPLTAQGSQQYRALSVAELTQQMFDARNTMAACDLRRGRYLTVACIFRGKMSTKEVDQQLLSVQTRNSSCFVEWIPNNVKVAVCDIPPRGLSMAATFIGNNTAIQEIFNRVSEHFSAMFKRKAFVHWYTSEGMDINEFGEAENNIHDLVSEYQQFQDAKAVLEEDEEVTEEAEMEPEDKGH

Row | IC50 [1] [nM] | IC50 [2] [nM] | IC50 [5] [nM] | Structure (SMILES) | IC50 [3] [nM] | IC50 [4] [nM] | IC50 [6] [nM]
1 | > 10000 | > 10000 | > 10000 | COc1ccc2c(ccn2C(=O)c2ccc3c(c2)OCO3)c1 | > 10000 | > 10000 | 
2 |  |  |  | COc1ccc2c(c1)cc(C)n2C(=O)c1cc(OC)c(OC)c(OC)c1 |  |  | 3310
3 | 9060 | 487 | 6500 | COc1cc(C(=O)c2c[nH]c3cccc(OC)c23)cc(OC)c1OC | 3360 | 9390 | 
4 |  |  |  | COc1cc(OC)cc(C(=O)c2c[nH]c3cc(OC)ccc23)c1 |  |  | 2690
5 |  |  |  | COc1ccc2c(C(=O)c3cc(OC)c(OC)c(OC)c3)c(C)[nH]c2c1 |  |  | 900
6 |  |  |  | COc1ccc2c(ccn2C(=O)c2cc(OC)c(OC)c(OC)c2)c1 |  |  | 3760
7 | 7 | 4 | 23 | COc1ccc2c(C(=O)c3cc(OC)c(OC)c(OC)c3)c[nH]c2c1 | 1 | 4 | 2180

Row | Structure (SMILES) | IC50 [1] [nM] | IC50 [2] [nM] | IC50 [5] [nM] | IC50 [3] [nM] | IC50 [4] [nM] | IC50 [6] [nM]
8 | COc1ccc2[nH]cc(C(=O)c3cc(OC)c(OC)c(OC)c3)c2c1 | 639 | 326 | 614 | 360 | 884 | 
9 | COc1ccc(/C=C\c2cc(OC)c(OC)c(OC)c2)cc1O [COMBRETASTATIN A4] | 8 | 82 | 117 | > 10000 | 13 | 
